Structures are written as SMILES. The source made the active and inactive calls.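 How the source made its calls: active means toxic dose divided by the dose restoring drug killing exceeds 10, where toxic dose is under 15 µM; inactive means the rest.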 Where only a bound is given, the exact number is not on record here.

The experiment has as its system Jurkat/DNR + daunorubicin, trypan blue viability, 3 d. Description: chemoreversal in ABCB1-expressing Jurkat/DNR cells – cell-based, trypan blue viability, SAR set 2, SAR follow-up (AID 504476). The conditions noted are these: for CC50: measured here: TD50 toxicity without chemotherapeutic. The essentials:
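System: Jurkat/DNR cells. Amount: 100,000 cells per mL. Probe or stimulus: daunorubicin held at a fixed, constant concentration. Dosing: test compound spanning 3 logs, 1 to 100 µM. Incubation: 3-day compound exposure alongside daunorubicin. Detection: trypan blue counts by microscopy. Read-out basis: concentration halving cell viability.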

With `CC(=O)N1CCN(c2cc(-c3ccco3)nc3cc(-c4ccccc4)nn23)CC1`, the EC50 – broadly, the concentration giving half of the maximal effect – was 0.19 µM (inactive) and the 50% cytotoxic concentration (CC50) – broadly, the concentration giving 50% cytotoxicity – was determined as 10.1 µM.
The matching figures for `Cc1ccc(-c2cc3nc(-c4ccco4)cc(N4CCN(Cc5ccoc5)CC4)n3n2)cc1`: 0.35 µM (inactive) and 12.5 µM.
Regarding `O=C(c1ccoc1)N1CCCN(c2cc(-c3ccco3)nc3cc(-c4ccccc4)nn23)C1`, the EC50 was 0.35 µM (inactive) and the CC50 came to 12 µM.
Regarding `O=C(c1ccoc1)N1CCN(c2cc(-c3ccoc3)nc3cc(-c4ccccc4)nn23)CC1`, the EC50 was 0.42 µM (inactive) and the cytotoxic concentration (CC50) is 7.3 µM.
The matching figures for `COc1ccc(-c2cc3nc(-c4ccco4)cc(N4CCN(C(=O)c5ccoc5)CC4)n3n2)cc1`: 5.77 µM and above 100 µM.
Regarding `COc1ccccc1-c1cc(N2CCN(C(=O)c3ccoc3)CC2)n2nc(-c3ccccc3)cc2n1`, the EC50 was 0.17 µM (inactive) and the half-maximal cytotoxic concentration (CC50) was 3.7 µM.
The matching figures for `COc1cccc(-c2cc3nc(-c4ccco4)cc(N4CCN(C(C)=O)CC4)n3n2)c1`: 0.32 µM and 49.3 µM.
In the case of `COc1cccc(-c2cc(N3CCN(C(=O)c4ccoc4)CC3)n3nc(-c4ccccc4)cc3n2)c1`, the EC50 is 0.18 µM (inactive) and the 50% cytotoxic concentration (CC50) came to 5.7 µM.
The matching figures for `O=C(c1ccoc1)N1CCN(c2cc(-c3ccco3)nc3cc(-c4ccco4)nn23)CC1`: 0.19 µM (inactive) and 1.93 µM.
The matching figures for `CC(=O)N1CCN(c2cc(-c3ccco3)nc3cc(-c4cccc(Cl)c4)nn23)CC1`: 0.08 µM and 17.6 µM.

(Values after PubChem BioAssay AID504476 (NMMLSC, 2011).)
